{"data": "Published values pooled from the literature", "MET": "Hepatocyte growth factor receptor (MET, Homo sapiens, UniProt P08581)", "MET M1250T": "Hepatocyte growth factor receptor (MET, Homo sapiens, UniProt P08581, M1250T)", "MET Y1235D": "Hepatocyte growth factor receptor (MET, Homo sapiens, UniProt P08581, Y1235D)"}
{"SMILES": "CCS(=O)(=O)c1cc2cc(C[C@](O)(CC(C)(C)c3ccc(F)cc3C(N)=O)C(F)(F)F)[nH]c2cn1", "target": "MET", "assay": "cell-free assay, competition with immobilised ligand", "setting": "1 µM", "remaining binding [%]": 98}
{"SMILES": "COc1cnc(Nc2cccc(S(N)(=O)=O)c2)nc1N1CCN(c2ccccc2)C(=O)C1", "target": "MET M1250T", "assay": "binding, competition with immobilised ligand", "setting": "1 µM", "remaining binding [%]": 98}
{"SMILES": "CN(C)c1nccc(-c2cnc3ncccn23)n1", "target": "MET M1250T", "assay": "binding", "setting": "1 µM", "remaining binding [%]": 91}
{"SMILES": "O=C(c1ccc(Nc2ncc(Cl)c(-c3cc4ccccc4s3)n2)cc1)N1CCC(N2CCCC2)CC1", "target": "MET M1250T", "assay": "binding, competition with immobilised ligand", "setting": "1 µM", "remaining binding [%]": 31}
{"SMILES": "COc1ccnn2ncc(-c3ccnc(N(C)C)n3)c12", "target": "MET Y1235D", "assay": "binding", "setting": "1 µM", "remaining binding [%]": 94}
{"SMILES": "c1cncc(-c2cccc(Nc3nccc(NC4CCCCC4)n3)c2)c1", "target": "MET Y1235D", "assay": "binding, competition with immobilised ligand", "setting": "10 µM", "remaining binding [%]": 73}
{"SMILES": "O=C(c1ccc(Nc2ncc(Cl)c(-c3ccc(Cl)s3)n2)cc1)N1CCC(N2CCCC2)CC1", "target": "MET", "assay": "binding, competition with immobilised ligand", "setting": "1 µM", "remaining binding [%]": 6.9}
{"SMILES": "COc1ncc2cc3ccccc3nc2c1C#N", "target": "MET", "assay": "cell-free assay, competition with immobilised ligand", "setting": "5 µM", "remaining binding [%]": 91}
{"SMILES": "Cc1cnc(Nc2ccc(C(=O)N3CCC(N4CCCC4)CC3)cc2)nc1-c1cc2ccccc2s1", "target": "MET Y1235D", "assay": "binding, competition with immobilised ligand", "setting": "1 µM", "remaining binding [%]": 72}
{"SMILES": "Nc1ncc2c(n1)-c1c([nH]c3ccc(C#CC4CC4)cc13)CCCC2", "target": "MET", "assay": "binding, competition with immobilised ligand", "setting": "1 µM", "remaining binding [%]": 100}
{"SMILES": "Cn1cc(Cl)c2c(Oc3c(F)cc(Nc4cc(Cl)nc(N)n4)cc3F)ccnc21", "target": "MET Y1235D", "assay": "cell-free assay, competition with immobilised ligand", "setting": "0.1 µM", "remaining binding [%]": 91}
{"SMILES": "CN1CCN(c2ccc(Nc3nccc(-c4ccccc4)n3)cc2C(F)(F)F)CC1", "target": "MET Y1235D", "assay": "binding", "setting": "10 µM", "remaining binding [%]": 21}
{"SMILES": "CCN1CCN(Cc2ccc(C(=O)Nc3ccc(C)c(Oc4ccc5c(c4)CC(=O)N5)c3)cc2C(F)(F)F)CC1", "target": "MET M1250T", "assay": "binding, competition with immobilised ligand", "setting": "1 µM", "remaining binding [%]": 100}
{"SMILES": "Cc1c(C(=O)O)cc(-c2ccc(C3CCNCC3)cc2)c2ccc(-c3ccc(C(F)(F)F)cc3)cc12", "target": "MET", "assay": "cell-free assay, competition with immobilised ligand", "setting": "1 µM", "remaining binding [%]": 100}
{"SMILES": "Cc1cnn2ncc(-c3ccnc(N(C)C)n3)c2c1", "target": "MET", "assay": "binding", "setting": "1 µM", "remaining binding [%]": 100}
{"SMILES": "O=C(c1ccc(Nc2nccc(-c3cc4ccccc4s3)n2)cc1)N1CCC(N2CCCC2)CC1", "target": "MET M1250T", "assay": "binding, competition with immobilised ligand", "setting": "1 µM", "remaining binding [%]": 68}
{"SMILES": "CNC(=O)Nc1ccc2c(c1)CC[C@@]21OC(=O)N(CC(=O)N(Cc2ccc(F)cc2)[C@@H](C)C(F)(F)F)C1=O", "target": "MET Y1235D", "assay": "cell-free assay, competition with immobilised ligand", "setting": "1 µM", "remaining binding [%]": 81}
{"SMILES": "CNC(=O)[C@@H]1CC[C@@H](n2c(-c3ccc4cnccc4c3)nc3ccc(C(=O)NCc4cccc(C(N)=O)c4)cc32)C1", "target": "MET Y1235D", "assay": "binding, competition with immobilised ligand", "setting": "1 µM", "remaining binding [%]": 92}
{"SMILES": "F[C@@H]1CCN(c2nccc(-c3cnn4ncccc34)n2)C1", "target": "MET Y1235D", "assay": "binding", "setting": "1 µM", "remaining binding [%]": 100}
{"SMILES": "CC(C)(C)c1ccc(-c2nc(CBr)nn2-c2cccc(O)c2)cc1", "target": "MET", "assay": "cell-free assay, competition with immobilised ligand", "setting": "10 µM", "remaining binding [%]": 83}
{"SMILES": "C[C@@H]1CN(c2ccc3ncc(-c4ccc5[nH]nc(C6CC6)c5c4)n3n2)C[C@H](C)O1", "target": "MET", "assay": "binding, competition with immobilised ligand", "setting": "0.5 µM", "remaining binding [%]": 80}
{"SMILES": "C[C@H](c1ccc(F)cc1)N(Cc1cccc(C(=O)O)c1)C(=O)c1cnc2ccccc2c1", "target": "MET M1250T", "assay": "cell-free assay, competition with immobilised ligand", "setting": "1 µM", "remaining binding [%]": 93}
{"SMILES": "O=C(NCCCN1CCOCC1)c1ccc(Nc2nccc(-c3cc4ccccc4s3)n2)cc1", "target": "MET Y1235D", "assay": "binding, competition with immobilised ligand", "setting": "1 µM", "remaining binding [%]": 100}
{"SMILES": "CCCCN(CCCC)C(=O)CN1C[C@H](c2cc(OC)c3c(c2)OCO3)[C@@H](C(=O)O)[C@@H]1CC(C)(C)CCC", "target": "MET Y1235D", "assay": "cell-free assay, competition with immobilised ligand", "setting": "1 µM", "remaining binding [%]": 100}
{"SMILES": "O=C(NCCCN1CCOCC1)c1ccc(Nc2ncc(Cl)c(-c3ccc(Cl)s3)n2)cc1", "target": "MET", "assay": "binding, competition with immobilised ligand", "setting": "1 µM", "remaining binding [%]": 37}
{"SMILES": "FC(F)(F)Oc1cccc(-c2cnc3ccc(-c4ccncc4)nn23)c1", "target": "MET", "assay": "cell-free assay, competition with immobilised ligand", "setting": "5 µM", "remaining binding [%]": 63}
{"SMILES": "CO[C@@H](C)c1c(Nc2ccc([C@@H](N(C)C(=O)C3CCS(=O)(=O)CC3)C(F)(F)F)cc2)cnc2cc(Cl)nn12", "target": "MET M1250T", "assay": "cell-free assay, competition with immobilised ligand", "setting": "1 µM", "remaining binding [%]": 100}
{"SMILES": "COc1cnc(Nc2cccc(S(N)(=O)=O)c2)nc1N1CCN(c2ccccc2)CC1", "target": "MET", "assay": "binding, competition with immobilised ligand", "setting": "1 µM", "remaining binding [%]": 100}
{"SMILES": "c1cnn2ncc(-c3ccnc(N4CCC45COC5)n3)c2c1", "target": "MET", "assay": "binding", "setting": "1 µM", "remaining binding [%]": 83}
{"SMILES": "CN(C)C(=O)Cn1cc(-c2nc([C@@](C)(c3ccc(-c4cnc(N)nc4)cc3)C3CC3)no2)cn1", "target": "MET M1250T", "assay": "cell-free assay, competition with immobilised ligand", "setting": "1 µM", "remaining binding [%]": 93}
{"SMILES": "O=C(NCC1CCOCC1)c1n[nH]cc1NC(=O)c1c(F)cccc1F", "target": "MET", "assay": "binding, competition with immobilised ligand", "setting": "1 µM", "remaining binding [%]": 100}
{"SMILES": "C[C@H]1CCN(c2nccc(-c3cnn4ncccc34)n2)C1", "target": "MET Y1235D", "assay": "binding", "setting": "1 µM", "remaining binding [%]": 100}
{"SMILES": "O=C(Nc1c[nH]nc1C(=O)NC1CCNCC1)c1cc(F)cc(F)c1", "target": "MET Y1235D", "assay": "binding, competition with immobilised ligand", "setting": "1 µM", "remaining binding [%]": 100}
{"SMILES": "CN(C)c1nccc(-c2cnn3ncccc23)n1", "target": "MET M1250T", "assay": "binding", "setting": "1 µM", "remaining binding [%]": 100}
